Measured values published in ChEMBL document CHEMBL2429796, “Discovery and synthesis of novel benzofurazan derivatives as inhibitors of influenza A virus” (Bioorg Med Chem Lett, 2013).
pIC50: −log10 of the molar value. Activity calls are given as the source filed them. The rule behind the calls is not given here.

Tests used:
HEK-293T = experiment: Inhibition of influenza A virus HA-tagged polymerase acidic protien transfected in HEK293T cells after 24 hrs by ELISA; format: cell-based
MDCK = experiment: Cytotoxicity against MDCK cells; format: cell-based, Canis lupus familiaris; details: dog
Influenza A virus = experiment: Antiviral activity against Influenza A virus A/WSN/33(H1N1) infected in MDCK cells after 48 hrs by plaque reduction assay; format: functional, organism-based, A/WSN/1933(H1N1); details: for IC50: mdck; for pIC50: Influenza A virus, A/WSN/1933(H1N1), MDCK, 48 h, read-out: IC50
Outline: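 Plaque-reduction assay in MDCK cells infected with influenza A/WSN/33 (H1N1). IC50 was determined only for compounds positive in an ELISA prescreen for binding to the polymerase PA subunit.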

| SMILES | inhibition (HEK-293T) | Cytotoxic concentration (MDCK) [µM] | IC50 (Influenza A virus) | Activity (MDCK) [µM] | pIC50 (Influenza A virus) |
| --- | --- | --- | --- | --- | --- |
| COc1ccc(Sc2ccc([N+](=O)[O-])c3nonc23)cc1 | Active | 40 | Not Active | – | – |
| COc1ccc(CSc2ccc(Cl)c3nonc23)cc1 | Active | – | Not Active | – | – |
| O=[N+]([O-])c1ccc(SCc2ccc(F)cc2)c2nonc12 | Active | 20 | Not Active | – | – |
| COc1cccc(Oc2ccc([N+](=O)[O-])c3nonc23)c1 | Active | – | Not Active | – | – |
| O=[N+]([O-])c1ccc(SCc2ccccc2)c2nonc12 | Active | – | Not Active | 20 | – |
| COc1ccc(Oc2ccc([N+](=O)[O-])c3nonc23)cc1 | Active | 60 | – | – | 4.52 |
| O=[N+]([O-])c1ccc(Sc2ccccc2Br)c2nonc12 | Active | 40 | – | – | < 5.00 |
| O=[N+]([O-])c1ccc(SCc2ccc(Br)cc2)c2nonc12 | Active | > 10 | – | – | ≤ 5.30 |
| O=Cc1ccc(Oc2ccc([N+](=O)[O-])c3nonc23)cc1 | Active | > 40 | – | – | 4.70 |
| O=[N+]([O-])c1cccc(CSc2ccc([N+](=O)[O-])c3nonc23)c1 | Active | 20 | – | – | 6.00 |
| CNc1ccc(SCc2ccc(OC)cc2)c2nonc12 | Active | – | Not Active | – | – |
| O=[N+]([O-])c1ccc(Sc2ccc(Br)cc2)c2nonc12 | Active | 40 | – | – | 5.00 |
| N#Cc1ccc(Oc2ccc([N+](=O)[O-])c3nonc23)cc1 | Active | – | Not Active | – | – |
| O=[N+]([O-])c1ccc(Sc2ccc(F)cc2)c2nonc12 | Active | 40 | – | – | 5.30 |
| Nc1cccc(Sc2ccc([N+](=O)[O-])c3nonc23)c1 | Active | 40 | – | – | 5.00 |
| O=[N+]([O-])c1ccc(Sc2ccccc2)c2nonc12 | Active | – | Not Active | 20 | – |
| O=[N+]([O-])c1ccc(Nc2ccc(O)cc2)c2nonc12 | Active | – | Not Active | – | – |
| O=[N+]([O-])c1ccc(Oc2cccc(Br)c2)c2nonc12 | Active | > 40 | – | – | 4.70 |
| O=[N+]([O-])c1ccc(Sc2ccc(Cl)cc2)c2nonc12 | Active | 40 | – | – | 5.00 |
| O=[N+]([O-])c1ccc(Oc2ccc(CCO)cc2)c2nonc12 | Active | 20 | – | – | 5.00 |
| COc1ccc(CSc2ccc(NCc3ccccc3)c3nonc23)cc1 | Active | – | Not Active | – | – |
| O=[N+]([O-])c1ccc(Nc2ccccc2S)c2nonc12 | Active | > 80 | – | – | 4.70 |
| O=[N+]([O-])c1ccc(OCc2ccccc2)c2nonc12 | Active | – | Not Active | – | – |
| O=[N+]([O-])c1ccc(SCc2ccc(Cl)cc2)c2nonc12 | Active | – | Not Active | – | – |
| O=[N+]([O-])c1ccc(Nc2ccccc2O)c2nonc12 | Active | – | Not Active | – | – |
| O=[N+]([O-])c1ccc(Sc2ccc([N+](=O)[O-])c3nonc23)cc1 | Active | 40 | – | – | 5.00 |
